What was measured:
[1] = tested on: NCI-H460; experiment: Anticancer activity against paclitaxel resistant variant human H460 cells; assay type: functional, cell-based
How it was run: (§1)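 H460 and the paclitaxel-resistant, P-gp-overexpressing H460taxR line were grown in RPMI 1640 with 10% heat-inactivated FCS, penicillin and streptomycin, at 37 C in 5% CO2. Cells were seeded in 96-well plates, dosed next day from DMSO stocks (DMSO <1%, matched DMSO control), and stained with sulforhodamine B at 72 h. IC50 came from four-parameter logistic fits; at least three experiments.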

[2] = tested on: NCI-H460; experiment: Anticancer activity against human H460 cells; assay type: functional, cell-based; how it was run: as §1
[3] = Anticancer activity against human NHFB cells; assay type: ADME, cell-based
How it was run: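 Normal human fibroblasts (NHFB) were kept in DMEM with 10% heat-inactivated FCS, penicillin and streptomycin, at 37 C in 5% CO2. They were seeded in 96-well plates and treated next day, with DMSO below 1% and a matched DMSO control. Sulforhodamine B readout was at 72 h, with viability taken relative to control. IC50 came from four-parameter logistic fits; unreached values were recorded as >100 µM because of the solubility/DMSO limit.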

SMILES | IC50 [1] [nM] | IC50 [2] [nM] | IC50 [3] [µM]
O=C1N/C(=N\c2ccc(Cl)cc2)S/C1=C/c1ccccc1O | 1180 | 1850 | > 100
CN(C)c1ccc(/C=C2/S/C(=N/c3ccc(Cl)cc3)NC2=O)cc1 | 2930 | 2890 | > 100
CC(=O)Nc1ccc(/C=C2/S/C(=N/c3cccc(Cl)c3)NC2=O)cc1 | 1250 | 1190 | > 100
CN(C)c1ccc(/C=C2/SC(=Nc3ccccc3Cl)NC2=O)cc1 | 880 | 730 | > 100
Cc1ccc(N=C2NC(=O)/C(=C\c3ccc(N(C)C)cc3)S2)cc1 | 820 | 940 | > 100

More lines, now with the values ahead:

IC50 [1] [nM] | IC50 [2] [nM] | IC50 [3] [µM] | SMILES
1700 | 1780 | 195 | COc1ccc(/C=C2/S/C(=N/c3ccccc3C)NC2=O)cc1
210 | 500 | > 100 | CN(C)c1ccc(/C=C2/SC(=Nc3ccccc3)NC2=O)cc1
1600 | 2520 | > 100 | COc1ccc(N=C2NC(=O)/C(=C\c3ccc(N(C)C)cc3)S2)cc1
1080 | 1320 | > 100 | CN(C)c1ccc(/C=C2/SC(=Nc3ccc(O)cc3)NC2=O)cc1
540 | 650 | > 100 | Cc1ccccc1/N=C1\NC(=O)/C(=C\c2ccc(N(C)C)cc2)S1
